Measured values: ChEMBL document CHEMBL4229550, “An antimycobacterial pleuromutilin analogue effective against dormant bacilli” (Bioorg Med Chem, 2018)
Values after ≈ are worked out from the molar mass of the structure shown.

Key:
Staphylococcus aureus = assay: Bactericidal activity against Staphylococcus aureus incubated for 24 hrs under aerobic condition by MABA; type: functional
Mus musculus = assay: Oral bioavailability in Balb/c mouse at 30 mg/kg; type: ADME, organism-based; details: in vivo
Summary of the method: (§1)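 Single oral dose of 30 mg/kg in BALB/c mice (n = 6). Serum PK parameters were t1/2, tmax, Cmax and AUC over 0–24 h and to infinity. Oral bioavailability F was calculated against the 3 mg/kg IV dose.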

[1] = AUC (0 to 24 hrs) in Balb/c mouse serum at 30 mg/kg, po; type: ADME, organism-based; set-up: time < 24 hr, dose 30 mg/kg, route oral; summary of the method: as §1
[2] = Tmax in Balb/c mouse at 30 mg/kg, po; type: ADME, organism-based; details: in vivo
Summary of the method: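 Single 30 mg/kg oral dose in six BALB/c mice; serum half-life and tmax are derived from the concentration–time profile.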

[3] = Efflux ratio of apparent permeability in human Caco2 cells at 10 uM after 2 hrs by LC-MS/MS analysis; type: ADME, cell-based; details: caco-2, 2 h
[4] = system: Mycobacterium tuberculosis; assay: Antibacterial activity against Mycobacterium tuberculosis Erdman infected in Balb/c mouse assessed as reduction in bacterial load in lungs at 200 mg/kg, po for 3 weeks starting from 10 days post infection measured on day 21 post infection; type: functional, Erdman = ATCC 35801
Summary of the method: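 Female BALB/c mice, 7–8 weeks old, are aerosol-infected with Mtb Erdman. From day 10 they receive oral gavage in water for three weeks, in groups of 5. Lungs and spleens are harvested at day 21 post-infection and plated for CFU. Efficacy is the log10 reduction in lung burden versus untreated (vehicle) controls.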

Vero = assay: Cytotoxicity against African green monkey Vero cells assessed as reduction in cell viability after 72 hrs by MTT assay; type: cell-based; details: Chlorocebus sabaeus
Summary of the method: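 Vero cells were grown in complete EMEM with 10% FBS and exposed for 72 h to 0.78–200 µg/mL. The medium was then swapped for phenol-red-free EMEM and MTT was added. Formazan absorbance was read at 570 nm to give IC50.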

[5] = AUC (0 to 24 hrs) in Balb/c mouse lung at 30 mg/kg, po; type: ADME, organism-based; set-up: dose 30 mg/kg, time < 24 hr, route oral; details: in vivo
Acinetobacter baumannii = assay: Antibacterial activity against Acinetobacter baumannii ATCC 19606 incubated for 24 hrs under aerobic condition by MABA; type: functional; details: ATCC 19606 = CIP 70.34 = JCM 6841, 24 h, read-out: MIC100
Summary of the method: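 Mid-log cultures at OD 0.5 were exposed to serial dilutions under aerobic conditions at 37 °C for 24 h. Resazurin was then added from a 0.08% stock for 1 h. MIC100 was the lowest concentration where the dye stayed blue (pink means growth). Absorbance was also read at 570 and 600 nm.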

[6] = AUC (0 to infinity) in Balb/c mouse at 30 mg/kg, po; type: ADME, organism-based; set-up: dose 30 mg/kg, route oral, time infinity; details: in vivo; summary of the method: as §1
Streptococcus salivarius = assay: Antibacterial activity against Streptococcus salivarius […] incubated for 24 hrs under aerobic condition by MABA; type: functional; details: read-out: MIC100
Summary of the method: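 Resazurin was then added from a 0.08% stock for 1 h. MIC100 was the lowest concentration where the dye stayed blue (pink means growth). Absorbance was also read at 570 and 600 nm.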

In the case of `CC[C@]1(C)C[C@@H](OC(=O)CSC(C)(C)CNC(=O)[C@H](N)CC(C)C)[C@]2(C)[C@H](C)CC[C@]3(CC[C@@H](O)[C@H]32)[C@@H](C)[C@@H]1O`, the MBC (Staphylococcus aureus) is reported as 1.56 µg/mL (≈ 2.68 µM), the F (Mus musculus) is reported as 27.6% and the AUC(0-t) at 24 h [1] is reported as 2500 ng·h/mL. The Tmax [2] was 49.8 min, the Ratio [3] was 5.44 and the “log(activity)” value [4] was 0.47. For the same compound, the IC50 (Vero) was 25 µg/mL (≈ 42.9 µM), the AUC [5] was 66281 ng·h/g and the MIC (Acinetobacter baumannii) was 1.56 µg/mL (≈ 2.68 µM). For the same compound, the AUC(0-inf) [6] was 2890 ng·h/mL and the MIC (Streptococcus salivarius) was 6.25 µg/mL (≈ 10.7 µM).
